Screens as filed in PubChem BioAssay.
Sampled rows, rich in hits. Any-hit rate of the full collection: about 1.3%.
DAGLB inhibitor – blocks human DAGLB lipase activity; Q8NCG7; HEK293T DAGLB membrane lysate, EnzChek fluorogenic substrate; inhibition, % at 5.17 µM; hit rate 0.059% among 340,000; AID 504411; in the data active means inhibition above about 34%;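 further: 0% = enzyme with vehicle and 100% = wells lacking enzyme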
Target sequence (Q8NCG7 whole entry, looked up): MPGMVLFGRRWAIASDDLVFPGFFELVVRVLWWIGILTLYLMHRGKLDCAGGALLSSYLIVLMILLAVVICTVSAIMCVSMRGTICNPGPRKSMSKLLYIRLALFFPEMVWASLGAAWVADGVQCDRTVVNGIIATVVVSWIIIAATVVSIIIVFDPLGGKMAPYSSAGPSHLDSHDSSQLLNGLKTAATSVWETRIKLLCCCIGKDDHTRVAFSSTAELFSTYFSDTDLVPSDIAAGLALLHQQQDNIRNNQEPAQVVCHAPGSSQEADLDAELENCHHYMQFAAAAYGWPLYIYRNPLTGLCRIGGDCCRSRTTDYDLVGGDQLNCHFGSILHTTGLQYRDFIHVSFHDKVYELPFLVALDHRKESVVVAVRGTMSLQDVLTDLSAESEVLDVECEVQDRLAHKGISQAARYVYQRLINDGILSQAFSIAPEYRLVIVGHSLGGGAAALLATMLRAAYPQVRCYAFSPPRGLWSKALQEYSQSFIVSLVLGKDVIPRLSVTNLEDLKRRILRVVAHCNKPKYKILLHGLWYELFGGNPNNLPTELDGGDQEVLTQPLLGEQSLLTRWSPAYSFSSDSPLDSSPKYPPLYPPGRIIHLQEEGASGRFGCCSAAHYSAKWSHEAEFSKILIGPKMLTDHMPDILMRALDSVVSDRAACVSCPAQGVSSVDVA
iPSC survival up – enhancers of human iPSC single-cell survival | hiPSC single-cell survival, ATPlite luminescence; 100% = ROCK inhibitor wells, 0% = DMSO | survival enhancement, % at 20 µM | hit rate 0.044% among 360,000; in the data active means survival enhancement above about 18%;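 further: cells exposed to compounds for 16 hours before the ATP read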
MT1-MMP act inh – MT1-MMP (human) activation inhibition; HT1080 RFP-PRO-GFP cells, GFP/RFP ratio fluorescence, overnight; percent of plate control window, DMSO zero; GFP/RFP ratio change, % at 20 µM; hit rate 0.061% among 360,000; AID 651647;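 active means GFP/RFP ratio change of at least 30% with cell ATP level not reduced by more than half and red fluorescence within 50% of control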
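Material: RFP-PRO-GFP reporter HT1080 cells. Dosing: single-point 20 µM compound, 1% DMSO. Controls: DMSO and RFP-L50D-GFP cell wells. Timing: cells overnight before dosing, compound overnight, 37 °C, 5% CO2. Measure: GFP/RFP fluorescence ratio.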
SKN-1 inh – C. elegans SKN-1 inhibition. AID 624304. hit rate 0.49% among 360,000. C. elegans VP596 Pgst-4::GFP/RFP ratio, acrylamide-induced, 24 h. inhibition, % at 21.8 µM;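 active means interference check ratio from 0.5 to 1.5 plus GFP to RFP signal ratio inhibition reaching or exceeding a fixed threshold, cut at about 30% in these data, passing the limit was not always enough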
FAS TE block – FAS thioesterase (human) inhibition | P49327 | recombinant FAS-TE, OMFH fluorogenic substrate, fluorescence endpoint | inhibition, % at 15 µM | hit rate 0.67% among 360,000 | AID 602261;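 active means compounds whose normalised, plate-corrected inhibition of enzyme fluorescence in the single-dose primary screen is 50% or more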;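 further: 0% = DMSO with enzyme and 100% = substrate without enzyme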
FAS-TE conf – confirmation of human fatty acid synthase thioesterase inhibitors | hit rate 45% among 2,300 | inhibition, % at 15 µM | shares compounds with FAS TE block | recombinant FAS-TE, OMFH fluorogenic substrate, fluorescence;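 active means compounds inhibiting the enzyme by at least 50% at 15 µM in any one of the replicates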;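 further: 0% = enzyme with DMSO only and 100% = wells lacking enzyme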
Active calls of the source: *; x = not tested or not shown.

SMILES | DAGLB inhibitor | iPSC survival up | MT1-MMP act inh | SKN-1 inh | FAS TE block | FAS-TE conf
O=[N+]([O-])c1cc2ccccc2c(O)c1O | 14 | 1 | 3 | 9 | -2 | x
COc1ccc(OC)c(-c2nc3cc4ccccc4cc3nc2-c2ccccc2)c1 | -6 | -1 | -3 | 15 | 53* | 14
Cc1ccc(CN2C(=O)CSCC2(C)C(=O)Nc2c(C)cccc2C)cc1 (centres undefined) | x | x | 1 | -5 | x | x
COc1ccc(OC)c(NC(=O)COc2cc(O)c3c(c2)OC(C)(C)CC3=O)c1 | x | -1 | -1 | 2 | 20 | x
CC(C)C(NC(=O)C12CC3CC(CC(C3)C1)C2)C(=O)N/N=C/C1=C(N2CCOCC2)C(=C\c2cccc([N+](=O)[O-])c2)/CC1 (centres undefined) | 0 | 2 | -1 | 3 | 64* | 14
CSCCC(c1nnnn1C1CCCC1)N1CCN(C/C=C/c2ccccc2)CC1 (centres undefined) | x | 0 | 3 | 11 | 6 | x
O=C(NCc1cccnc1)OC1CC2CC1[C@H]1CCCCN1C2=O (some centres undefined) | x | 0 | 0 | 8 | -11 | x
COc1ccc2c(c1)[C@@H]1[C@H](CO2)[C@H](c2ccccc2)[C@]2(C)C(=O)Nc3ccc(C)cc3C(=O)N12 | 3 | 0 | -3 | -12 | 83* | -3
CC(C)(C)c1ccc(C(=O)N2CCC2(C)C(=O)Nc2cccc(C#N)c2)cc1 (centres undefined) | x | -1 | -4 | 14 | 65* | 66*
CCN1/C(=C/c2cc[n+](CCCS(=O)(=O)[O-])c3ccccc23)Sc2ccccc21 | -2 | 2 | -98 | 20 | -11 | x
Clc1ccc(-c2nnc(SCc3nc4ccccc4[nH]3)o2)c(Cl)c1 | -11 | 4 | -8 | -6 | 6 | x
CC(=O)Nc1cccc(NC(=O)C(=O)c2cn(CC(=O)N3CCCC3)c3ccccc23)c1 | 0 | -2 | 3 | 6 | -5 | x
OC(c1ccccc1)(c1nc(-c2ccc3c(c2)OCO3)cs1)C(F)(F)F (centres undefined) | x | -2 | 0 | -4 | 34 | x
C=C1CCC[C@]2(C)C[C@H]3OC(=O)C(CNCCN(CC)CC)[C@H]3CC12 (some centres undefined) | 0 | 0 | -11 | -2 | -4 | x
O=C(CNCc1ccccc1Cl)Nc1cc(S(=O)(=O)N2CCOCC2)ccc1Cl | -5 | 9 | 3 | 11 | 10 | x
COc1ccc2c(c1)OC[C@H]1[C@H]2N2C(=O)c3ccccc3NC(=O)[C@@]2(C)[C@H]1c1ccccc1 | 2 | 0 | -11 | 11 | 70* | 31
C/C=C/c1ccc2c(c1)O[C@H](CN(C)CC1CCOCC1)[C@@H](C)CN([C@H](C)CO)S2(=O)=O | 1 | 0 | 5 | 9 | 12 | x
Cn1c(-c2ccc(F)cc2)cnc1NCc1cccc([N+](=O)[O-])c1 | 0 | 0 | 1 | -1 | 76* | 78*
CCn1cc(C(=O)NC(C)CCc2ccccc2)c(=O)c2cc(S(=O)(=O)N(C)C)ccc21 (centres undefined) | -2 | 0 | 1 | 8 | 63* | 28
N#CCCSc1nc(N2CCOCC2)c2c(c1C#N)CCCC2 | -2 | -2 | -1 | 2 | 55* | 62*
O=C1S/C(=C\c2ccc(O)c([N+](=O)[O-])c2)C(=O)N1Cc1cccc([N+](=O)[O-])c1 | x | -1 | 6 | -3 | 78* | 51*
CC(=O)Nc1ccc(NC(=O)COC(=O)c2cc([N+](=O)[O-])ccc2N2CCOCC2)cc1 | 0 | 0 | -2 | 7 | 18 | x
COc1ccccc1NC(=O)c1cc([N+](=O)[O-])ccc1N1CCOCC1 | -4 | 0 | -4 | 4 | 36 | x
COC(=O)[C@H](CC(C)C)NC(=O)CC[C@H]1O[C@@H](n2ccc(=O)[nH]c2=O)[C@H](O)[C@@H]1O | x | -4 | 2 | 9 | -9 | x
COC(=O)c1c(N)[nH]c(C(=O)c2ccccc2)c1-c1ccccc1Br | x | -1 | 2 | 16 | 8 | x
SMILES | DAGLB inhibitor | iPSC survival up | MT1-MMP act inh | SKN-1 inh | FAS TE block | FAS-TE conf
CCOC(=O)c1ccccc1NC(=O)COC(=O)c1cc([N+](=O)[O-])ccc1N1CCOCC1 | -2 | 0 | 1 | -14 | 53* | 19
O=c1cc2c(nn1Cc1cccc([N+](=O)[O-])c1)-c1ccccc1CC2 | 1 | 0 | 3 | -1 | 71* | 24
CCOC(=O)[C@@H]1[C@H]2COc3ccc(Br)cc3[C@@H]2N2C(=O)N(c3ccc(C(F)(F)F)cc3)C(=O)[C@]12C | -17 | -1 | -5 | 10 | 58* | 23
CC1(C(=O)NS(=O)(=O)c2ccc(F)cc2F)CCN1C(=O)CC1CCCCC1 (centres undefined) | x | 0 | -1 | 5 | -8 | x
O=C(COC(=O)c1cc([N+](=O)[O-])ccc1N1CCOCC1)c1ccccc1Cl | -1 | 0 | 3 | -7 | 46 | x
O=C(Cn1cnc2cc([N+](=O)[O-])ccc2c1=O)N(Cc1ccccc1)C1CCS(=O)(=O)C1 (centres undefined) | 2 | 2 | 0 | 17 | 57* | 45
Cc1cc2oc(=O)cc(CN3CCN(S(=O)(=O)/C=C/c4ccccc4)CC3)c2cc1C | -3 | 2 | -4 | 12 | 54* | 12
Cc1cccc(COC[C@H](Cc2ccccc2)N2CCN(C(=O)c3ccc(Cl)c(Cl)c3)CCC2=O)c1 | x | 0 | -3 | 10 | 32 | x
CCc1ccc(C(O)c2ncc(-c3cccc(C(F)(F)F)c3)[nH]2)cc1 (centres undefined) | x | 4 | 1 | 2 | 27 | x
CCC/C=C/c1ccc(CN2C(CC(C)C)C(=O)N(Cc3cn(CC4CCCCC4)nn3)CCS2(=O)=O)cc1 (centres undefined) | -9 | 1 | 1 | -6 | 15 | x
O=C1CC(N2CCN(c3ccc(S(=O)(=O)N4CCOCC4)cc3)CC2)C(=O)N1Cc1ccccc1 (centres undefined) | 1 | -2 | 3 | 24 | 56* | 65*
O=C(COc1cc([N+](=O)[O-])cc2cccnc12)NCCC1=CCCCC1 | -4 | 0 | 4 | -26 | 83* | 87*
COc1ccc(C(=O)N/C(=C\c2ccc([N+](=O)[O-])cc2)C(=O)NC(CCSC)C(=O)O)cc1 (centres undefined) | 0 | 2 | 4 | 8 | 57* | 53*
Cc1ccccc1-n1c(SCC(=O)N/N=C/c2c(C)nn(-c3ccccc3)c2C)nc2ccccc2c1=O | 3 | 0 | 13 | 6 | 59* | 16
CC(=O)Nc1ccc(NC(=O)c2ccccc2S(=O)(=O)c2ccc([N+](=O)[O-])cc2)cc1 | 0 | 0 | 1 | 3 | 59* | 64*
CC(C)(C)C(=O)COC(=O)c1c2c(nc3ccccc13)CCC2 | -1 | 8 | -4 | 4 | 2 | x
N#Cc1cc2ccc(N3CCOCC3)cc2cc1C#N | -2 | -3 | 9 | 3 | 74* | 62*
